Drawing on ChEMBL document CHEMBL3271971, “Antineoplastic and biochemical properties of arylsulfonylhydrazones of 2-formylpyridine N-oxide” (J Med Chem, 1976), this text covers Activity, Survival and T/C for 16 compounds.

In general, T/C refers to the ratio of treated to control.

In one data set the test system is Mus musculus. Nature of the data set: Toxicity in CD-1 mouse allografted with mouse S180A cells assessed as change in body weight at maximum effective dose administered qd for 6 days (reference value: 23.2%). It counts as organism-based. As to conditions: 144 h.
Data set [1] can be described thus: Antineoplastic activity against mouse S180A cells allografted in CD-1 mouse assessed as average survival at maximum effective dose administered qd for 6 days (reference value: 12.5 +/- 0.3 days). It counts as functional. The essentials: (§1)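 Sarcoma 180 ascites cells were transplanted from a donor mouse bearing a 7-day tumour. Each agent was tested at 10–60 mg/kg/day, once daily for six consecutive days, starting 24 h after transplantation, in groups of 5–10 mice. Pooled untreated controls totalled 40 mice. Mice surviving beyond 50 days were counted as 50-day survivors, and body-weight change over therapy served as the toxicity index.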

Data set [2] in a line: Antineoplastic activity against mouse S180A cells allografted in CD-1 mouse assessed as mouse survival at maximum effective dose administered qd for 6 days measured for 50 days relative to control. In kind it is functional. In short, it runs like this: as §1
A short description of data set [3]: Antineoplastic activity against mouse S180A cells allografted in CD-1 mouse assessed as maximum dose required for increase in mouse survival administered qd for 6 days. In kind it is functional.
Data set [4] can be described thus: Antineoplastic activity against mouse S180A cells allografted in CD-1 mouse assessed as average survival at maximum effective dose administered qd for 6 days relative to control. It counts as functional. In short, it runs like this: as §1

As to `O=S(=O)(Cc1ccccc1)N/N=C/c1ccncc1`, the Activity in the data set on Mus musculus was -3.3%; in data set [3] it was 60 mg/kg. The values for the Survival in data set [1] and in data set [2] were 21.2 days and 0%, respectively. In addition, in data set [4], the T/C was found to be 169%.
Taken in the same sequence, the figures for `O=S(=O)(Cc1ccccc1)N/N=C/c1cccc[n+]1[O-]` were -0.3%, 40 mg/kg, 35.2 days, 40% and 282%.
`Cc1ccc(S(=O)(=O)N/N=C/c2ccccc2[N+](=O)[O-])cc1`: the Activity with Mus musculus was determined as 2.1%; in data set [3], 60 mg/kg. The Survival in data set [1] is 13.2 days; in data set [2], 0%. Besides, in data set [4], the T/C is listed as 105%.
`Cc1ccc(S(=O)(=O)N/N=C/c2ccccc2)cc1`: the Activity in the data set with Mus musculus was 15.1%; in data set [3], 20 mg/kg. Also, the Survival was 14.4 days in data set [1] and 0% in data set [2]. Moreover, the T/C in data set [4] is 115%.
In the same order, the values of `Cc1ccc(S(=O)(=O)N/N=C/c2ccccn2)cc1` are 20.1%, 10 mg/kg, 15.4 days, 0% and 123%.
In the same order, the values of `Cc1ccc(S(=O)(=O)N/N=C/c2cccnc2)cc1` are 12.6%, 60 mg/kg, 13.2 days, 0% and 106%.
Regarding `Cc1ccc(S(=O)(=O)N/N=C/c2cc[n+]([O-])cc2)cc1`, the Activity with Mus musculus is 17.7%; in data set [3], 60 mg/kg. For the same compound, the Survival in data set [1] was determined as 15.4 days; in data set [2], 0%. In data set [4], the T/C came to 123%.
Taken in the same sequence, the figures for `Cc1ccc(C(=O)N/N=C/c2cccc[n+]2[O-])cc1` were 10.2%, 60 mg/kg, 11.2 days, 0% and 90%.
On to `O=S(=O)(N/N=C/c1ccc2ccccc2[n+]1[O-])c1ccccc1`, for which the values for the Activity (in the data set on Mus musculus; in data set [3]) were 2.6% and 20 mg/kg, respectively. The figures for the Survival in data set [1] and in data set [2] were 13.6 days and 0%, respectively. In addition, the T/C in data set [4] came to 109%.
Taken in the same sequence, the figures for `Cc1ccc(S(=O)(=O)N/N=C/c2ccncc2)cc1` were -0.9%, 60 mg/kg, 28.2 days, 10% and 226%.
Taken in the same sequence, the figures for `CS(=O)(=O)N/N=C/c1ccncc1` were 18.6%, 20 mg/kg, 13.4 days, 0% and 107%.
Take `CS(=O)(=O)N/N=C/c1cccc[n+]1[O-]`: the Activity worked out at 20% in the data set with Mus musculus and 60 mg/kg in data set [3]. The Survival was found to be 15.4 days in data set [1] and 0% in data set [2]. Also, the T/C in data set [4] is given as 123%.
In the case of `O=S(=O)(N/N=C/c1cccc[n+]1[O-])c1ccccc1`, the Activity in the data set on Mus musculus was -5.2%; in data set [3], 40 mg/kg. The Survival was 42.4 days in data set [1] and 40% in data set [2]. Further, in data set [4], the T/C was 339%.
Consider `Cc1ccc(S(=O)(=O)N/N=C/c2ccc[n+]([O-])c2)cc1`, for which the values for the Activity (with Mus musculus; in data set [3]) were 0% and 60 mg/kg, respectively. For the same compound, the Survival in data set [1] is 13.6 days; in data set [2], 0%. Moreover, the T/C in data set [4] stood at 109%.
`Cc1ccc(C(=O)N/N=C/c2ccccn2)cc1`: the Activity amounted to 17.4% in the data set on Mus musculus and 60 mg/kg in data set [3]. Moreover, the Survival was found to be 11.8 days in data set [1] and 0% in data set [2]. The T/C in data set [4] worked out at 94%.
Taken in the same sequence, the figures for `O=S(=O)(N/N=C/c1c2ccccc2cc[n+]1[O-])c1ccccc1` were 1.6%, 10 mg/kg, 13.4 days, 0% and 107%.
